# According to PubChem BioAssay:
# Activity calls are given as the source filed them. Cut-off read from the data, not from the text of the source, unless noted: active = inhibition above about 30%; inactive = the rest.
# Columns and labels:
# [1] = HUVEC growth inhibition – cell-based, human, primary screen (AID 575;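 active = viability at or below 30% in both replicate assays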;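 note: 100% = median of untreated cell wells with 0.1% DMSO on each plate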); details: HUVEC proliferation, CellTiter-Glo luminescence, 72 h; at 10 µM; stronger effect = lower value
# Summary of the method: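 Material: primary human umbilical vein endothelial cells / Schedule: 72 h exposure, 37 °C, 5% CO2, 30 min RT equilibration / Signal: ATP-based CellTiter-Glo luminescent read / Read-out basis: percent of median DMSO-control luminescence / Control set: 32 DMSO-only cell-control wells (high), 32 MePR drug-control wells (low) per plate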
# [2] = H69AR cell proliferation blockers – human, duplicate replicates, primary screen (AID 580;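 active = viability at or under a set limit in both replicates, limit being median viability minus 3 SD, cut at about 48% in these data, passing the limit was not always enough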;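 note: 100% = mean luminescence of untreated wells and 0% = no signal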); details: H69AR lung tumor cells viability, ATP luminescence, 72 h; at 10 µM; stronger effect = lower value
# [3] = MRP1 drug-resistance reversers in H69AR cells – cell-based, doxorubicin co-treatment, pilot screen (AID 601;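 active = viability loss from added drug above about 55%, and viability with drug at most 40%, in both replicates, limit read from the data, passing the limit was not always enough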); details: CellTiter-Glo, 72 h, at 10 µM; for differential viability (reversal): stronger effect = higher value
# [4] = yeast transport mutant growth inhibition pilot in 384-well plates, post-Golgi transport modulator project (AID 636; in the data active = inhibition above about 31%); details: absorbance 615 nm, about 18 h, stronger effect = higher value
# [5] = growth suppression of yeast trafficking mutant, preliminary HTS, modulators of trafficking downstream of Golgi apparatus project, 1536-format plate, OD 615 nm (AID 637); details: yeast transport mutant growth, absorbance 615 nm, 18 h; stronger effect = higher value
# [6] = H69AR cells + 2 uM doxorubicin, measured here: viability with 2 uM doxorubicin, stronger effect = lower value
# [7] = H69AR cells, compound alone cytotoxicity
SMILES,viability [1],viability [2],differential viability (reversal) ([3]; H69AR cells + 2 uM doxorubicin),"viability [3, 6] [%]","viability [3, 7] [%]",inhibition [4],inhibition [5]
Cc1cccc(OCC(=O)Nc2ccccc2N2CCN(C(=O)C(C)C)CC2)c1C,88.3% (inactive),88.8% (inactive),2.79% (inactive),86,88.8,-1.95% (inactive),4.13% (inactive)
CCN(CC)CCN1C(=O)C(O)=C(C(=O)c2cccs2)C1c1ccc(C)o1 (stereo not given),98.7% (inactive),98.6% (inactive),5.08% (inactive),93.6,98.6,-4.13% (inactive),-1.11% (inactive)
Nc1nc(-c2ccc(Cl)cc2)cc(C(F)(F)F)n1,107% (inactive),105% (inactive),13.3% (inactive),91.3,105,-1.82% (inactive),-1.11% (inactive)
Cn1c(=O)c2ncn(CC(=O)NCCOc3ccccc3)c2n(C)c1=O,108% (inactive),91.9% (inactive),7.6% (inactive),84.2,91.9,0.39% (inactive),5.71% (inactive)
COc1ccc(N(CC(=O)Nc2ccc(F)c(Cl)c2)S(=O)(=O)c2c(C)noc2C)cc1,93.8% (inactive),81.5% (inactive),-7.84% (inactive),89.3,81.5,-1.07% (inactive),-6.83% (inactive)
CCOC(=O)CS(=O)(=O)c1nc(-c2ccccc2)cc(C(F)(F)F)n1,5.62% (active),1.61% (active),0.47% (inactive),1.14,1.61,0.39% (inactive),-0.63% (inactive)
COC(=O)c1[nH]c2ccc(C)cc2c1NC(=O)CN1CCCc2ccccc21,48.2% (inactive),67.6% (inactive),-15.6% (inactive),83.2,67.6,-5.73% (inactive),0.79% (inactive)
CCCC(=O)Nc1ccc(NC(=O)c2cccs2)cn1,95.9% (inactive),87.8% (inactive),5.45% (inactive),82.3,87.8,-2.99% (inactive),-2.86% (inactive)
COc1ccc(S(=O)(=O)Nc2ccc3c(c2)OCO3)cc1Cl,12.9% (active),87.3% (inactive),5.36% (inactive),82,87.3,-6.67% (inactive),12.1% (inactive)
Cn1c(=O)n(C)c2cc(NC(=O)C(F)(F)F)ccc21,68.9% (inactive),97.4% (inactive),11.6% (inactive),85.8,97.4,-0.92% (inactive),-7.94% (inactive)
CC(C)(C)C1CCc2c(sc3c2C(=O)NC(c2ccco2)N3)C1 (stereo not given),72.5% (inactive),88.5% (inactive),-10.4% (inactive),98.9,88.5,1.97% (inactive),-0.16% (inactive)
c1ccc(CCc2nn3c(Cn4cnc5ccccc54)nnc3s2)cc1,75.8% (inactive),81.8% (inactive),-3.56% (inactive),85.4,81.8,-1.18% (inactive),11.4% (inactive)
COc1ccc2c(c1)C(=O)N(c1ccccc1OC)C(=O)C2,74.9% (inactive),92.8% (inactive),-8.61% (inactive),101,92.8,-3.87% (inactive),0.32% (inactive)
CCCOc1ccc(S(=O)(=O)NCCCN2CCOCC2)c2ccccc12,83.2% (inactive),90% (inactive),7.43% (inactive),82.6,90,-6.13% (inactive),4.6% (inactive)
CCSc1nnc(NC(=O)c2cc(C)oc2C)s1,85% (inactive),99.7% (inactive),12.6% (inactive),87.1,99.7,-3.55% (inactive),3.33% (inactive)
CCC(C)(C)n1nnnc1C(c1ccccc1OC)N1CCSCC1 (stereo not given),99.6% (inactive),90% (inactive),7.71% (inactive),82.3,90,-0.78% (inactive),-4.76% (inactive)
CCCSc1nnc(-c2ccccc2NC(=O)CC)c(=O)[nH]1,99.4% (inactive),103% (inactive),14.4% (inactive),88.1,103,-5.87% (inactive),3.97% (inactive)
O=c1ccn(Cc2ccccc2Cl)cc1,99.9% (inactive),88.2% (inactive),9.77% (inactive),78.4,88.2,-4.47% (inactive),-3.33% (inactive)
CC1CCN(c2nc3c(c(=O)n(C)c(=O)n3C)n2Cc2ccccc2)CC1,79.2% (inactive),88.1% (inactive),41.1% (inactive),47,88.1,-2.27% (inactive),21.6% (inactive)
CC(C)NC(=O)c1ccccc1NC(=O)c1ccccc1N(C)S(C)(=O)=O,103% (inactive),88.9% (inactive),-4.12% (inactive),93,88.9,-7.37% (inactive),1.9% (inactive)

SMILES,viability [1],viability [2],differential viability (reversal) ([3]; H69AR cells + 2 uM doxorubicin),"viability [3, 6] [%]","viability [3, 7] [%]",inhibition [4],inhibition [5]
O=C(Nc1ccc(N2CCCC2=O)cc1)c1cccc(F)c1,109% (inactive),99.9% (inactive),21.6% (inactive),78.2,99.9,-4.61% (inactive),0.95% (inactive)
COc1cccc(C(=O)Nc2ccc(NC(=O)C(C)(C)C)cn2)c1,96% (inactive),76.2% (inactive),2.62% (inactive),73.5,76.2,2.34% (inactive),-0.48% (inactive)
CN(C)/C=c1\sc2c(C#N)cc(C(=O)c3ccc(Br)cc3)n2c1=O,70% (inactive),76.6% (inactive),8.66% (inactive),68,76.6,-4.29% (inactive),-1.59% (inactive)
CC(C)CC(OC(=O)c1cccs1)C(=O)NCc1ccco1 (stereo not given),103% (inactive),80.6% (inactive),-0.4% (inactive),81,80.6,-7.6% (inactive),-4.13% (inactive)
Cc1c(O)c(CN2CCCC(C)C2)cc2c3c(c(=O)oc12)CCC3 (stereo not given),93.3% (inactive),83.1% (inactive),-2.96% (inactive),86.1,83.1,-6.97% (inactive),-2.38% (inactive)
O=C(CCCn1c(=O)c2sccc2n(Cc2ccc(F)cc2)c1=O)NCc1ccco1,51.1% (inactive),27.4% (active),-52% (inactive),79.4,27.4,-0.39% (inactive),-4.44% (inactive)
Cc1cc(NC(=O)c2ccc3nc(-c4ccccc4)c(-c4ccccc4)nc3c2)no1,23.6% (active),13.4% (active),-1.37% (inactive),14.8,13.4,-1.05% (inactive),0.79% (inactive)
CC12C(=O)N(CCC(=O)O)C(=O)C1C1C=CC2C1 (stereo not given),107% (inactive),89.6% (inactive),-1.44% (inactive),91,89.6,-2.37% (inactive),2.86% (inactive)
CN(CC(=O)Nc1ccccc1Cl)C(=O)COC(=O)CNC(=O)c1ccc(Br)o1,95.4% (inactive),104% (inactive),14.3% (inactive),89.5,104,0.39% (inactive),5.4% (inactive)
CC(=O)c1c(C)[nH]c(C(=O)NC2=NCCS2)c1C,80.9% (inactive),99.8% (inactive),23.3% (inactive),76.5,99.8,-3.51% (inactive),-5.4% (inactive)
COc1oc(-c2ccccc2)nc1C(F)(F)F,94.3% (inactive),109% (inactive),9.45% (inactive),99.9,109,-3.82% (inactive),-2.38% (inactive)
O=C(Nc1nccs1)c1cccc(NC(=O)C2CC2)c1,103% (inactive),87.5% (inactive),8.43% (inactive),79.1,87.5,-6.13% (inactive),-0.48% (inactive)
CCN(CC(=O)NC(=O)NCc1ccco1)Cc1nc2ccccc2c(=O)[nH]1,86.5% (inactive),79.7% (inactive),2.42% (inactive),77.3,79.7,-0.78% (inactive),1.43% (inactive)
CC(C)Cc1nc2oc3c(N4CCN(CCO)CC4)ncnc3c2c2c1CCCC2,52.4% (inactive),42.6% (active),-12.1% (inactive),54.7,42.6,-0.26% (inactive),-6.33% (inactive)
Nc1ccc(Sc2nnnn2-c2ccccc2)c(Cl)c1,101% (inactive),92% (inactive),-9.96% (inactive),102,92,-6.32% (inactive),-2.06% (inactive)
Nc1nc(Nc2cccc3ccccc23)nc(C2CCCC2=O)n1 (stereo not given),89.7% (inactive),18% (active),0.545% (inactive),17.5,18,-4.46% (inactive),3.45% (inactive)
Cc1ccc(S(=O)(=O)NC(C(=O)OCC(=O)NC2CCS(=O)(=O)C2)C(C)C)cc1 (stereo not given),98.1% (inactive),92.9% (inactive),0.03% (inactive),92.8,92.9,-1.69% (inactive),0.63% (inactive)
CN(C)S(=O)(=O)c1cccc(C(=O)Nc2cccnc2)c1,83.9% (inactive),89.5% (inactive),7.48% (inactive),82,89.5,-4.93% (inactive),1.43% (inactive)
CCOC(=O)NC(c1ccccc1)C1CCCCC1=O (stereo not given),103% (inactive),94.2% (inactive),5.88% (inactive),88.3,94.2,-3.64% (inactive),0.32% (inactive)
Cc1cc(=O)oc2c(CN3CCN(C)CC3)c(O)c(Cl)cc12,101% (inactive),90.7% (inactive),6.16% (inactive),84.5,90.7,-6.05% (inactive),-0.95% (inactive)
